Measurements from PubChem BioAssay AID588831 (Broad Institute, 2011).
Active and inactive are the calls of the source.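 Rule for the calls: active = compounds lowering dye-labelled HDL uptake whose fitted half-maximal concentration is at most double the top tested dose; inconclusive = flat fit with moderate inhibition, or an unreliable curve fit; inactive = the rest.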

Target: Scavenger receptor class B member 1 (Mus musculus) (UniProt Q61009)
Assay: HDL uptake after compound washout, mSR-BI cells – ldlA[mSR-BI] CHO cells, fluorescence, dry powder, mechanism study for SR-BI HDL uptake inhibitor project, dose response (AID 588831)
Details: DiI-HDL uptake after washout
How it was run: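 System: ldlA[mSR-BI] CHO cells, LDL-receptor-deficient, overexpressing mouse SR-BI; Buffer or medium: Ham's F12 with 0.5% BSA, 25 mM HEPES pH 7.4; Probe or stimulus: DiI-HDL at 10 µg/mL; Times: 2 h compound pretreatment at 37 °C, 3 h DiI-HDL uptake; Measured by: DiI fluorescence, bottom read.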

Sequence of Scavenger receptor class B member 1 (Mus musculus) (Q61009 whole entry, looked up): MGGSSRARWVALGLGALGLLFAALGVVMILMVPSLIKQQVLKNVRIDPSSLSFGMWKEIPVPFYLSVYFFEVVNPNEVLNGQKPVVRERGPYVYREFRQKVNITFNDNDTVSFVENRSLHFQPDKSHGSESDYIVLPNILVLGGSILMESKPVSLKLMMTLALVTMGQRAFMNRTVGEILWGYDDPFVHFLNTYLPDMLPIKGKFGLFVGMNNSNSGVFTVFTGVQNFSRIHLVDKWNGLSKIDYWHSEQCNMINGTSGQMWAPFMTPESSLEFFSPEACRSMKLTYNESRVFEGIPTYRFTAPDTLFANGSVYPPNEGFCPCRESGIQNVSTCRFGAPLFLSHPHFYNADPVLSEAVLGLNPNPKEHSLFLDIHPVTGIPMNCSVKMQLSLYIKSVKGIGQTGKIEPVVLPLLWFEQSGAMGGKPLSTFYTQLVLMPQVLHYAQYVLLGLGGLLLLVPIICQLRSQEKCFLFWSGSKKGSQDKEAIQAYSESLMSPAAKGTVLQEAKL

Compound | AC50 [nM] | activity change, negative = inhibition (at 35 µM (top of the series))
CCCCCCC1CCC/C1=N\NC(N)=S (stereo not drawn) | 0.987 | 
C[C@H](C(=O)NC1CCCC1)N(C(=O)Cn1nnc(-c2ccc3c(c2)OCO3)n1)C1CCCCC1 |  | inactive
COCC(=O)N1CCc2cc(-c3csc(NC(=O)c4cc(OC)cc(OC)c4)n3)ccc21 | 315 | 
